Bioassay records deposited in PubChem by several laboratories.
In the library only some 2.2% were active in any assay of this set; here they are far more common.
SDO1 yeast rescue – growth rescue of sdo1-depleted yeast, primary screen, S. cerevisiae, bone marrow failure model; S. cerevisiae sdo1-depleted JHY4D growth rescue, OD600 30 h; hits give high values; pdr5 snq2 efflux-pump mutant strain; z-score at 10 µM; 0.21% of 140,000 active; AID 817, 2007;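 active = z-score above 3 at both the 24 hr and the 30 hr optical density reads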;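 also: z-score against mean and SD of all compound wells on the same plate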
Autophagy mod – autophagy modulators in MEF cells, primary screen, imaging, high-content, MEF GFP-LC3; AID 463193, 2010; 0.98% of 190,000 active; calls only at 10 µM (by protocol); MEF GFP-LC3 puncta imaging; test concentration mostly 10 µM;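 active = percentage of spot-positive cells more than 3 SD above its plate mean, without a fluorescence outlier flag or 80% toxicity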;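 also: spot-positive cell cutoff set from DMSO-treated cells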
PTEN del growth – growth suppression of PTEN-null HCT116, primary screen, cell-based, CellTiter-Glo. viability, % at 10 µM. 1.2% of 140,000 active. HCT116 PTEN-null viability, 60 h; hits give low values. AID 827, 2007;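 active = viability at or below a set limit, 4 SD under the median of all tested compounds, cut at about 3.7% in these data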;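 also: PTEN knockout HCT116 line with beta catenin targeted HCT116 as companion control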
HCT116 bCat-KO – primary screen for growth suppressors in beta-catenin knockout HCT116 cells (colon tumor, human); HCT116 beta-catenin knockout viability, CellTiter-Glo, 60 h; hits give low values; 1.5% of 140,000 active; viability, % at 10 µM;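 active = viability at or under a set limit, the compound median less 4 SD, cut at about 6% in these data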;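 also: 0% = Hyamine 1622 control at 20 µM and 100% = untreated cell control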
Dynein transport – inhibitors of GR-EGFP nuclear translocation, primary screen, dynein cargo transport inhibitor project, imaging, high-content, 3617.4 mouse cells; test concentration mostly 20 µM; stimulated with dexamethasone, 1 µM; hits give low values; z-score, hits read low; 0.47% of 220,000 active;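 active = plate z-score of nuclear minus cytoplasmic receptor signal below a set negative limit, without overly bright fluorescence or cell loss, cut at about -3.5 in these data, passing the limit was not always enough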;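 also: z-score of nuclear minus cytoplasmic ring GR-EGFP intensity difference per well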
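Buffer or medium: tetracycline-free induction medium containing charcoal-stripped FBS / Reagent: dexamethasone agonist, 1.0 µM final, for 30 min / Technique: automated 10x imaging of fixed Hoechst-stained cells / Times: induction 48 h, compound 1 h, agonist 30 min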
Starred values were filed as active, the others as inactive; i = inactive; . = no result given; + = active, no number.

SMILES | SDO1 yeast rescue | Autophagy mod | PTEN del growth | HCT116 bCat-KO | Dynein transport
O=C(N/N=C\c1ccc([N+](=O)[O-])s1)c1cncc(Br)c1 | -1.7 | i | 1.5* | 3.4* | -0.55
O=C(Nc1nc(-c2ccccc2)cs1)c1ccccc1NS(=O)(=O)c1ccc(F)cc1 | -1.9 | i | 5 | 4.4* | 0.63
Cc1ccc(C=Nc2ccccc2C(N)=O)cc1 | 0.3 | + | 24 | 27 | 0.058
COc1cc(COCC(O)CN2CCN(CCN3C(=O)c4cccc5cccc(c45)C3=O)CC2)cc(OC)c1OC (centres undefined) | -0.51 | i | 32 | 29 | -0.24
O=C(CSCCO)Nc1cc(C(F)(F)F)ccc1Cl | 1.2 | i | 102 | 105 | 1.7
CCOc1ccc2ccccc2c1C(=O)N1CCN(c2ccccc2)CC1 | -0.65 | + | 22 | 20 | -1
Cn1cc(/C=C2\SC(=O)N(c3ccccc3)C2=O)c2ccccc21 | -0.52 | + | 57 | 54 | 0.39
COc1ccc(Cc2nnc(N/N=C/c3ccc(O)cc3)[nH]c2=O)cc1OC | 1 | i | 7 | 5.5* | -0.084
COc1ccc(S(=O)(=O)N2CCCC(C(=O)NC3CCCCC3)C2)cc1 (centres undefined) | -0.49 | i | 103 | 91 | -1.1
N#CC1=C(N)SC(N)=C(C#N)C1c1cccc(Oc2ccccc2)c1 | 1.1 | i | 84 | 85 | -0.3
O=C(c1ncc[nH]1)c1cccs1 | . | . | . | . | 0.47
Cc1cccc(NC(=O)CSc2nc3ccc(NC(=O)CSc4nnnn4-c4ccccc4)cc3s2)c1C | -0.86 | i | 4 | 2.3* | 0.42
CCn1cc([N+](=O)[O-])c(C(=O)Nc2ccc(Cn3nc(C)cc3C)cc2)n1 | 0.8 | i | 100 | 91 | 0.21
COc1ccccc1CCNC(=O)Cc1cccs1 | . | . | . | . | -0.63
CCCC(C)NC(=O)COc1ccc(Sc2ccc(OCC(=O)NC(C)CCC)cc2)cc1 (centres undefined) | 0.87 | i | 50 | 39 | -0.52
Cc1ccc2c(C)nc(Nc3nc(CSc4nnnn4-c4ccccc4)cc(=O)[nH]3)nc2c1 | -0.25 | i | 3.3* | 2.7* | -0.21
Cc1cccnc1NC(=O)C12CCC(C)(C(=O)O1)C2(C)C (centres undefined) | 2.1 | i | 105 | 104 | -0.098
CCOC(=O)CC(NS(=O)(=O)c1ccc(OC)c(C)c1)c1cccc([N+](=O)[O-])c1 (centres undefined) | -0.35 | + | 96 | 93 | 1
CC(=O)Nc1nc(SCC(=O)NCc2ccc(F)cc2)[nH]c(=O)c1NC(=O)c1cccs1 | . | + | . | . | 0.87
COc1ccc(C(=O)OCC(=O)Nc2ccc([N+](=O)[O-])cc2OC)c(O)c1 | . | + | . | . | 0.53
Cc1cc(C)c2c(=O)[nH]c(SCC(=O)c3ccc(F)c(C)c3)nc2n1 | . | i | . | . | -0.91
CCOc1ccc(C(=O)N/N=C/c2cccc3cccnc23)cc1 | 0.68 | i | 8 | 10 | -0.42
C(=N\Nc1nc(-c2ccccc2)cs1)/c1ccncc1 | . | i | . | . | 1.5
CCOc1ccc(N(CC(=O)NC(C)CC)S(=O)(=O)c2c(C)noc2C)cc1 (centres undefined) | 0.58 | i | 86 | 89 | 2.9
Oc1ccc(/C=N/NC(=S)N2CCOCC2)cc1 | . | i | . | . | 0.84
SMILES | SDO1 yeast rescue | Autophagy mod | PTEN del growth | HCT116 bCat-KO | Dynein transport
CC(C)CNC(=O)Cn1c(=O)c2c(ncn2CC(C)C)n(Cc2ccccc2)c1=O | . | + | . | . | -0.58
N#Cc1ncc(-c2ccc3c(c2)OCCOCCOCCOCCOCCO3)nc1C#N | -2.2 | i | 2.8* | 3.8* | -0.36
CC(C)(C)NS(=O)(=O)c1cnc(Cl)c(Cl)c1 | 0.92 | i | 93 | 80 | -0.95
COc1cccc(/C=N/Nc2nc(Nc3ccccc3)nc(-n3nc(C)cc3C)n2)c1O | -3.2 | i | 2.0* | 2.8* | 0.66
CC(=O)c1cc2c(cc1NS(=O)(=O)c1ccc(C)cc1)OCCO2 | -1.1 | i | 48 | 58 | 0.13
O=C(CSc1nc(CCC2CCCC2)nc2ccccc12)NCc1ccc2c(c1)OCO2 | -1.5 | i | 85 | 82 | -0.084
COc1ccc(-n2cnnc2SCC(=O)NC2CCS(=O)(=O)C2)cc1 (centres undefined) | 0.65 | i | 102 | 97 | -0.48
Cc1nn(C(C)C(=O)c2cccc(Cl)c2)c(C)c1[N+](=O)[O-] (centres undefined) | . | i | . | . | -0.34
CCN1CCN(CCNC(=O)c2ccc(/C=C3/Sc4ccccc4N(Cc4cccc(Cl)c4)C3=O)cc2)CC1 | . | + | . | . | 2.4
Nc1cc(N)nc(SCC(=O)NNC(=O)Cc2ccccc2)n1 | . | i | . | . | 0.23
COc1cc(/C=C(/C#N)c2nc3ccccc3[nH]2)ccc1OCC(=O)Nc1ccccc1C(C)C | -3.2 | i | 0.7* | 1.2* | -0.36
COc1ncnc2c1oc1ccccc12 | . | i | . | . | 1.6
COc1ccc(OCC(=O)N(C)Cc2ccccc2)cc1 | 0.14 | + | 103 | 107 | 1
COCCn1c(=N)c(C(=O)NCCc2ccccc2)cc2c(=O)n3cccc(C)c3nc21 | . | i | . | . | -0.21
O=C1C(N2CCOCC2)=C(n2nnc3ccccc32)C(=O)c2ccccc21 | -3 | i | 2.1* | 2.0* | -0.38
COCc1cc(=O)[nH]c(Nc2nc(C)c3ccccc3n2)n1 | -0.8 | i | 2.3* | 1.7* | 1.1
O=C1C(Cl)=C(N2CCN(c3ccccc3[N+](=O)[O-])CC2)C(=O)c2ccccc21 | -0.76 | i | 1.2* | 0.9* | -3.5
CCC(=O)Nc1cccc(C(=O)/C=C/c2ccccc2)c1 | -1.5 | i | 1.4* | 1.6* | -1
O=c1nc(N/N=C/C=C/c2ccccc2)cn[nH]1 | . | . | . | . | -0.33
COC(=O)Cc1c(C)[nH]n(-c2cc(Cl)cc(Cl)c2)c1=O | . | i | . | . | 0.16
COc1ccc(CNc2nc3nc(-c4ccccc4)cc(=O)n3[nH]2)cc1OC | 1 | i | 96 | 96 | -0.64
O=C(N/N=C/c1cc([N+](=O)[O-])ccc1N1CCNCC1)c1ccc([N+](=O)[O-])cc1 | 1 | i | 1.1* | 1.6* | 0.49
O=C(Oc1ccc2ccccc2c1)c1ccco1 | 0.05 | i | 97 | 96 | 0.33
Cn1c(/C=N/Nc2nc3ccccc3[nH]2)nc2ccccc21 | . | i | . | . | 0.59
